Experiments:
[1] = system: Human immunodeficiency virus 1; experiment: Antiviral activity against HIV1 3B infected in human MT4 cells assessed as inhibition of virus-induced cytopathogenicity by MTT assay; assay type: functional, organism-based; settings: Human immunodeficiency virus 1, 3B
In short: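 MT-4 cells infected with HIV-1 and read by MTT viability. EC50 is the concentration giving 50% protection of cells from virus-induced cytopathogenicity. Values are means of three separate experiments, with variation among triplicate samples under 10%.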

[2] = Selectivity index, ratio of CC50 for human MT4 cells to EC50 for HIV1 3B; assay type: toxicity, cell-based; settings: read-out: Ratio CC50/EC50
In short: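 Computed as CC50/EC50. Both come from MTT readings in MT-4 cells: CC50 is 50% viability loss in mock-infected cells, and EC50 is 50% protection from HIV-1-induced cytopathogenicity. Each is the mean of three experiments.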

[3] = Cytotoxicity against human MT4 cells by MTT assay; assay type: cell-based
In short: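 Uninfected (mock-infected) MT-4 cells were exposed to compound and viability was read by MTT. CC50 is the concentration cutting viability by 50%. Values are means of three separate experiments, with triplicate samples varying by less than 10%.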

Structure (SMILES): Cc1ccc2c(c1)C(=O)N(CCOC(=S)N(C(=O)c1cccc([N+](=O)[O-])c1)c1ccc(Cl)cc1)C2=O
- EC50 [1]: 0.05 µM
- selectivity ratio [2]: > 2000
- CC50 [3]: > 100 µM

Structure (SMILES): Cc1ccc(N(C(=O)c2cccc(C)c2)C(=S)OCCN2C(=O)c3ccccc3C2=O)cc1
- EC50 [1]: 0.04 µM
- selectivity ratio [2]: > 2500
- CC50 [3]: > 100 µM

Structure (SMILES): O=C1c2ccccc2C(=O)N1CCOC(=S)N(C(=O)c1cccc([N+](=O)[O-])c1)c1c(Cl)cccc1Cl
- EC50 [1]: 17 µM
- selectivity ratio [2]: 3.4
- CC50 [3]: 58 µM

Structure (SMILES): Cc1ccc(N(C(=O)c2cccc([N+](=O)[O-])c2)C(=S)OCCN2C(=O)c3ccccc3C2=O)cc1
- EC50 [1]: 0.02 µM
- selectivity ratio [2]: 5000
- CC50 [3]: 100 µM

Structure (SMILES): COc1cccc(OC)c1C(=O)N(C(=S)OCCN1C(=O)c2ccccc2C1=O)c1ccc(C)cc1
- EC50 [1]: 22 µM
- selectivity ratio [2]: 1.6
- CC50 [3]: 36 µM

Structure (SMILES): O=C1c2ccccc2C(=O)N1CCCOC(=S)N(C(=O)c1cccc([N+](=O)[O-])c1)c1ccc(Cl)cc1
- EC50 [1]: 29 µM
- selectivity ratio [2]: 1.8
- CC50 [3]: 53 µM

Structure (SMILES): Cc1ccc(N(C(=O)c2ccccc2[N+](=O)[O-])C(=S)OCCN2C(=O)c3ccccc3C2=O)cc1
- EC50 [1]: 0.4 µM
- selectivity ratio [2]: 250
- CC50 [3]: 100 µM

Structure (SMILES): O=C1c2ccccc2C(=O)N1CCOC(=S)N(C(=O)c1cc([N+](=O)[O-])ccc1Cl)c1ccc(Cl)cc1
- EC50 [1]: 0.07 µM
- selectivity ratio [2]: 643
- CC50 [3]: 45 µM

Structure (SMILES): Cc1ccc(N(C(=O)c2ccc(F)cc2F)C(=S)OCCN2C(=O)c3ccccc3C2=O)cc1
- EC50 [1]: 0.03 µM
- selectivity ratio [2]: 667
- CC50 [3]: 20 µM

Structure (SMILES): O=C1c2ccccc2C(=O)N1CCOC(=S)N(C(=O)c1ccco1)c1cc(Cl)cc(Cl)c1
- EC50 [1]: > 100 µM
- CC50 [3]: > 100 µM

Structure (SMILES): COc1cccc(OC)c1C(=O)N(C(=S)OCCN1C(=O)c2ccccc2C1=O)c1ccc(Cl)cc1
- EC50 [1]: 0.4 µM
- selectivity ratio [2]: 172
- CC50 [3]: 69 µM

Structure (SMILES): O=C1c2ccccc2C(=O)N1CCOC(=S)N(C(=O)c1ccc(Cl)c([N+](=O)[O-])c1)c1ccccc1
- EC50 [1]: 0.35 µM
- selectivity ratio [2]: 146
- CC50 [3]: 51 µM

Structure (SMILES): Cc1ccc(N(C(=O)c2c(F)cccc2F)C(=S)OCCN2C(=O)c3ccccc3C2=O)cc1
- EC50 [1]: 1 µM
- selectivity ratio [2]: 65
- CC50 [3]: 65 µM

Structure (SMILES): Cc1ccc(N(C(=O)c2ccc(Cl)c([N+](=O)[O-])c2)C(=S)OCCN2C(=O)c3ccccc3C2=O)cc1
- EC50 [1]: 0.06 µM
- selectivity ratio [2]: 783
- CC50 [3]: 47 µM

Structure (SMILES): O=C1c2ccccc2C(=O)N1CCOC(=S)N(C(=O)c1ccc(Cl)c(Cl)c1)c1ccc(Cl)cc1
- EC50 [1]: 0.009 µM
- selectivity ratio [2]: 3890
- CC50 [3]: 35 µM

Structure (SMILES): O=C1c2ccccc2C(=O)N1CCOC(=S)N(C(=O)c1c(Cl)cccc1Cl)c1ccc(Cl)cc1
- EC50 [1]: 5.6 µM
- selectivity ratio [2]: 3.6
- CC50 [3]: 20 µM

Structure (SMILES): O=C1c2ccccc2C(=O)N1CCOC(=S)N(C(=O)c1ccccc1[N+](=O)[O-])c1ccc(Cl)cc1
- EC50 [1]: 0.07 µM
- selectivity ratio [2]: 300
- CC50 [3]: 21 µM

Structure (SMILES): O=C1c2ccccc2C(=O)N1CCOC(=S)N(C(=O)c1cc(F)cc(F)c1)c1ccc(Cl)cc1
- EC50 [1]: 0.007 µM
- selectivity ratio [2]: 8430
- CC50 [3]: 59 µM

Structure (SMILES): Cc1ccc(C(=O)N(C(=S)OCCN2C(=O)c3ccccc3C2=O)c2ccc(C)cc2)cc1
- EC50 [1]: 0.02 µM
- selectivity ratio [2]: 4150
- CC50 [3]: 83 µM

Structure (SMILES): O=C1c2ccccc2C(=O)N1CCOC(=S)N(C(=O)c1cccnc1Cl)c1ccc(Cl)cc1
- EC50 [1]: 0.005 µM

Structure (SMILES): O=C1c2ccccc2C(=O)N1CCOC(=S)N(C(=O)c1ccccc1)c1ccc(Cl)cc1
- EC50 [1]: 0.1 µM

Structure (SMILES): O=C1c2ccccc2C(=O)N1CCOC(=S)N(C(=O)c1ccc(Cl)cc1)c1ccc(Cl)cc1
- EC50 [1]: 0.025 µM

Structure (SMILES): Cc1ccc(N(C(=O)c2ccccc2C)C(=S)OCCN2C(=O)c3ccccc3C2=O)cc1
- EC50 [1]: 0.2 µM
- selectivity ratio [2]: > 500
- CC50 [3]: > 100 µM

Structure (SMILES): O=C1c2ccccc2C(=O)N1CCOC(=S)N(C(=O)c1c(F)cccc1F)c1ccc(Cl)cc1
- EC50 [1]: 0.02 µM
- selectivity ratio [2]: 1950
- CC50 [3]: 39 µM

Structure (SMILES): O=C1c2ccccc2C(=O)N1CCOC(=S)N(C(=O)c1cccs1)c1ccc(Cl)cc1
- EC50 [1]: 0.008 µM

Structure (SMILES): Cc1ccc(N(C(=O)c2cc(F)ccc2F)C(=S)OCCN2C(=O)c3ccccc3C2=O)cc1
- EC50 [1]: 0.04 µM
- selectivity ratio [2]: 1550
- CC50 [3]: 62 µM

Structure (SMILES): O=C1c2ccccc2C(=O)N1CCOC(=S)N(C(=O)c1ccc([N+](=O)[O-])cc1Cl)c1ccc(Cl)cc1
- EC50 [1]: 0.008 µM
- selectivity ratio [2]: 2380
- CC50 [3]: 19 µM

Structure (SMILES): Cc1ccc(N(C(=O)c2ccc(Cl)cc2Cl)C(=S)OCCN2C(=O)c3ccccc3C2=O)cc1
- EC50 [1]: 0.3 µM
- selectivity ratio [2]: 163
- CC50 [3]: 49 µM

Structure (SMILES): O=C1c2ccccc2C(=O)N1CCOC(=S)N(C(=O)c1cccc([N+](=O)[O-])c1)c1ccc(Cl)cc1
- EC50 [1]: 0.0015 µM
- selectivity ratio [2]: 12000
- CC50 [3]: 18 µM

Structure (SMILES): O=C1c2ccccc2C(=O)N1CCOC(=S)N(C(=O)c1ccc(Cl)c(Cl)c1)c1ccccc1
- EC50 [1]: 0.5 µM
- selectivity ratio [2]: 104
- CC50 [3]: 52 µM

Structure (SMILES): CC(CN1C(=O)c2ccccc2C1=O)OC(=S)N(C(=O)c1cccc([N+](=O)[O-])c1)c1ccc(Cl)cc1 (racemic)
- EC50 [1]: 0.7 µM
- selectivity ratio [2]: 44.3
- CC50 [3]: 31 µM

Structure (SMILES): O=C1c2ccccc2C(=O)N1CCOC(=S)N(C(=O)c1ccco1)c1ccc(Cl)cc1Cl
- EC50 [1]: 2.6 µM
- selectivity ratio [2]: > 38
- CC50 [3]: > 100 µM

Structure (SMILES): Cc1ccc(N(C(=O)c2cccc(Cl)c2Cl)C(=S)OCCN2C(=O)c3ccccc3C2=O)cc1
- EC50 [1]: 0.2 µM
- selectivity ratio [2]: 175
- CC50 [3]: 35 µM

Structure (SMILES): O=C1c2ccccc2C(=O)N1CCOC(=S)N(C(=O)c1ccc(Br)cc1)c1ccc(Br)cc1
- EC50 [1]: 0.035 µM
- selectivity ratio [2]: 2090
- CC50 [3]: 73 µM

Structure (SMILES): Cc1ccc(N(C(=O)c2ccc([N+](=O)[O-])cc2)C(=S)OCCN2C(=O)c3ccccc3C2=O)cc1
- EC50 [1]: 0.03 µM
- selectivity ratio [2]: 1930
- CC50 [3]: 58 µM

Structure (SMILES): Cc1ccccc1C(=O)N(C(=S)OCCN1C(=O)c2ccccc2C1=O)c1ccc(Cl)cc1
- EC50 [1]: 0.04 µM
- selectivity ratio [2]: 525
- CC50 [3]: 21 µM

Structure (SMILES): O=C1c2ccccc2C(=O)N1CCOC(=S)N(C(=O)c1ccccc1)c1ccccc1
- EC50 [1]: 0.4 µM

Structure (SMILES): Cc1ccc2c(c1)C(=O)N(CCOC(=S)N(C(=O)c1cccs1)c1ccc(Cl)cc1)C2=O
- EC50 [1]: 0.02 µM
- selectivity ratio [2]: > 5000
- CC50 [3]: > 100 µM

Structure (SMILES): O=C1c2ccccc2C(=O)N1CCOC(=S)N(C(=O)c1ccc(Cl)nc1)c1ccc(Cl)cc1
- EC50 [1]: 0.006 µM

Structure (SMILES): Cc1ccc(N(C(=O)c2cc(F)cc(F)c2)C(=S)OCCN2C(=O)c3ccccc3C2=O)cc1
- EC50 [1]: 0.05 µM
- selectivity ratio [2]: 1080
- CC50 [3]: 54 µM

Structure (SMILES): Cc1ccc(N(C(=O)c2ccc(Br)c(C)c2)C(=S)OCCN2C(=O)c3ccccc3C2=O)cc1
- EC50 [1]: 0.05 µM
- selectivity ratio [2]: > 2000
- CC50 [3]: > 100 µM

Structure (SMILES): Cc1ccc(N(C(=O)c2ccc([N+](=O)[O-])cc2Cl)C(=S)OCCN2C(=O)c3ccccc3C2=O)cc1
- EC50 [1]: 0.09 µM
- selectivity ratio [2]: 189
- CC50 [3]: 17 µM

Structure (SMILES): O=C1c2ccccc2C(=O)N1CCOC(=S)N(C(=O)c1cccc([N+](=O)[O-])c1)c1c(Cl)cc(Cl)cc1Cl
- EC50 [1]: > 20 µM
- CC50 [3]: 20 µM

Structure (SMILES): O=C1c2ccccc2C(=O)N1CCOC(=S)N(C(=O)c1cccc2ccccc12)c1ccc(Cl)cc1
- EC50 [1]: 0.03 µM
- selectivity ratio [2]: 200
- CC50 [3]: 6 µM

Structure (SMILES): O=C1c2ccccc2C(=O)N1COC(=S)N(C(=O)c1cccc([N+](=O)[O-])c1)c1ccc(Cl)cc1
- EC50 [1]: > 100 µM
- CC50 [3]: > 100 µM

Structure (SMILES): O=C1c2ccccc2C(=O)N1CCOC(=S)N(C(=O)c1ccc(C(F)(F)F)cc1)c1ccc(Cl)cc1
- EC50 [1]: 0.005 µM
- selectivity ratio [2]: 2000
- CC50 [3]: 10 µM

Structure (SMILES): CCCCCOc1ccc(C(=O)N(C(=S)OCCN2C(=O)c3ccccc3C2=O)c2ccc(F)cc2)cc1
- EC50 [1]: 8.5 µM
- selectivity ratio [2]: > 11.8
- CC50 [3]: > 100 µM

Structure (SMILES): O=C1c2ccccc2C(=O)N1CCOC(=S)N(C(=O)c1ccco1)c1cccc(Cl)c1Cl
- EC50 [1]: > 100 µM
- CC50 [3]: 100 µM

Structure (SMILES): O=C1c2ccccc2C(=O)N1CCOC(=S)N(C(=O)c1ccco1)c1ccc(Cl)cc1
- EC50 [1]: 0.007 µM
